Screens: PubChem, several laboratories
AI-2 QS modul = Vibrio harveyi AI-2 quorum sensing modulation; activity change, % at 7.5 µM; 0.4% of 300,000 active; Vibrio harveyi JMH597 AI-2 luminescence/OD600 ratio, 9 h; stronger effect = lower value; strain lacks LuxN and CqsS sensors; 0 = neutral-control median; in the data active means activity change below about -75%, passing the limit was not always enough;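 further: luminescence divided by OD600 gain over 9 h not by final OD600 alone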
MC4R ag barr = agonists of human melanocortin 4 receptor (MC4R) beta-arrestin | P32245 | U2OS MC4R beta-arrestin complementation, luminescence; percent of melanotan II response, DMSO zero | activation, % at 8.9 µM | 0.98% of 360,000 active;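 active means activation above a per-plate cutoff, the mean activation of sample wells on that plate plus 3 SD, cut at about 8% in these data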
Target sequence (P32245 whole entry, looked up): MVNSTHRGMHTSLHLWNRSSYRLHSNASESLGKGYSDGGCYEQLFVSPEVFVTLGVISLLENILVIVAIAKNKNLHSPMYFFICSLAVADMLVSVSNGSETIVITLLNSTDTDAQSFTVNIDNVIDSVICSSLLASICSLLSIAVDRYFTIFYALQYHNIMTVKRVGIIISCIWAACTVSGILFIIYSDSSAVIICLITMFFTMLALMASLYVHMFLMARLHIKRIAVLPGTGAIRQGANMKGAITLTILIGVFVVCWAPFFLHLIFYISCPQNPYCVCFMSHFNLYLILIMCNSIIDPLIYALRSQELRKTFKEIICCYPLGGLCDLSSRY
MC4R antagonist = human MC4R antagonism in cAMP assay; MC4R-expressing cells, MTII-stimulated cAMP, LANCE TR-FRET; inhibition, % at 6.5 µM; 0.48% of 360,000 active;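 active means inhibition above its plate's cutoff, the mean of tested wells on that plate plus 3 SD, cut at about 29% in these data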;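 further: 0% = Melanotan II alone and 100% = Melanotan II plus saturating MCL0020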
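Material – human MC4R-expressing U2OS cells · Repeats – no replicates · Detection – TR-FRET with Eu-cAMP and labeled anti-cAMP, 671 nm · Times – compound 30 min, challenge 1 h, detection 1 h · Compound – single nominal compound dose of 6.5 µM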
NTR1 agonist = agonists of human neurotensin receptor NTR1. P30989. NTR1-U2OS beta-arrestin-GFP spot imaging, agonist mode. activation, % at 20 µM. 0.17% of 330,000 active. AID 493036;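 active means activation at or above 40% of the spot to cytoplasm intensity ratio, with at least 20 cells analyzed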;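 further: 0% = DMSO without peptide and 100% = 100 nM NTR1 peptide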
U2OS cAMP counter = U2OS forskolin cAMP inhibition counter-screen; shares compounds with MC4R antagonist; parental U2OS, LANCE TR-FRET; inhibition, % at 6.5 µM; 26% of 1,600 active; AID 602193;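 active means mean inhibition over triplicates above the low-control well mean plus 3 SD, set per campaign, cut at about 13% in these data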;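 further: signal is single emission at 671 nm which falls as cellular cAMP rises; 0% = forskolin-stimulated wells and 100% = buffer without forskolin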
MC4R cAMP antag = human MC4R cAMP antagonism confirmation; shares compounds with MC4R antagonist; MC4R-expressing cells, MTII-stimulated cAMP, TR-FRET; inhibition, % at 6.5 µM; 27% of 1,600 active; in the data active means inhibition above about 29%;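 further: 0% = agonist stimulated wells alone and 100% = agonist stimulated wells plus saturating reference antagonist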
Active calls of the source: *; / = no result given; + = active, no number. Only some compounds are listed: those with a hit (about 1.8% of all), similar ones and a draw of the others.

SMILES	AI-2 QS modul	MC4R ag barr	MC4R antagonist	NTR1 agonist	U2OS cAMP counter	MC4R cAMP antag
Cc1ccc(NC(=O)CN(C)C(=O)Cn2ncc(Cl)c(Cl)c2=O)cc1	29.6	-0.7	29.8*	/	25.6*	24.4
COC(=O)c1ccc(S(=O)(=O)NNC(=O)c2ccc(S(=O)(=O)N3CCCCC3)cc2)cc1	19.7	-1.1	4.6	2.0	/	/
O=C(Nc1ccc(S(=O)(=O)Nc2ccccc2)cc1)C1COc2ccccc2O1 (stereo not given)	9.6	1.6	-1.2	7.0	/	/
CSCCC(NC(=O)c1ccc([N+](=O)[O-])cc1Cl)C(=O)OCC(=O)NCCCc1ccccc1 (stereo not given)	-7.3	6.7	37.1*	3.1	16.4*	37.1*
CCC[C@@H](CN1CCC[C@H]1CN1C(N)=NC[C@@H]1Cc1ccccc1)N1C[C@@H](Cc2ccccc2)N(CCc2ccc(Cl)c(Cl)c2)C1=N	/	0.6	17.9	3.3	/	/
COc1ccccc1CNC(=O)CN1C(=O)NC2(CCCCCCC2)C1=O	/	-0.1	-2.6	0.9	/	/
CCc1ccc(S(=O)(=O)/N=C2\C=C(Nc3cccc(C(=O)O)c3)C(=O)c3ccccc32)cc1	29.0	-3.0	-11.6	2.2	/	/
CC1CCCC(NC(=O)COC(=O)COc2ccc(C#N)cc2)C1C (stereo not given)	/	0.6	36.5*	2.6	10.2	14.1
Cc1noc(C)c1COc1ccccc1C(=O)NCCc1ccc(F)cc1	/	-2.2	1.1	/	/	/
CSc1ccc(CNC(=O)Cc2ccc(NC(=O)C3=C(C)OCCS3)cc2)cc1	9.5	1.1	-7.4	0.0	/	/
CCN(c1ccccc1)S(=O)(=O)c1ccc(OC)c(NC(=O)Cn2cnc3c2c(=O)n(C)c(=O)n3C)c1	16.9	6.2	41.4*	-0.5	3.9	10.2
CCS(=O)(=O)c1ncc(Cl)c(C(=O)Nc2ccc(S(=O)(=O)N3CCC(C)CC3)cc2)n1	30.6	-3.0	56.0*	27.6	9.2	38.5*
Cc1ccc(NC(=O)c2nc(S(=O)(=O)Cc3ccccc3C)ncc2Cl)cc1C	8.2	-4.5	31.9*	10.2	30.3*	15.0
CCOC(=O)/C=C1/SCC(=O)N1CC(=O)Nc1ccc2c(c1)CCC2	/	-2.3	7.3	/	/	/
CC(=O)c1cccc(Nc2nc(-c3sc(N)nc3C)cs2)c1	22.6	0.5	-4.2	-0.2	/	/
O=C(O)COc1ccc2nsnc2c1Cl	6.7	-2.1	69.9*	-0.6	45.6*	81.5*
CCC[C@@H](CN1CCC[C@H]1CN1C(N)=NC[C@H]1CC(C)C)N1C[C@@H](Cc2ccccc2)N(CCc2ccc(Cl)c(Cl)c2)C1=N	/	1.7	29.3*	-2.4	-1.9	38.5*
CN1CCC(Oc2ccc(Sc3ccccc3)cc2)CC1	-9.2	-0.1	-1.4	0.6	/	/
Cc1cccc(C(=O)NC2=NCCS2)c1	23.1	0.6	33.3*	-0.6	-1.0	3.9
CCc1nnc(NC(=S)Nc2ccccc2)s1	-2.0	-1.1	3.2	1.1	/	/
O=C(C[n+]1cc(-c2ccccc2)n2c1CCCCC2)c1ccc(Cl)cc1	11.1	-2.9	2.6	-0.1	/	/
CCOC(=O)Cn1nnnc1CN(Cc1cccs1)Cc1cc2cc(C)ccc2[nH]c1=O	11.7	2.3	30.9*	0.1	9.0	9.7
COc1cccc2[nH]c3c(Cl)ncnc3c12	2.1	-0.7	28.6*	-0.1	8.4	27.3
O=[N+]([O-])c1ccc(C[n+]2cccc3c4ccccc4ccc32)cc1	5.9	0.1	12.1	-1.3	/	/
CCOC(=O)c1c(NC(=O)CN2C(=O)NC(C)(c3ccc(OC(F)F)cc3)C2=O)sc(C)c1C (stereo not given)	30.3	1.7	2.1	18.1	/	/
SMILES	AI-2 QS modul	MC4R ag barr	MC4R antagonist	NTR1 agonist	U2OS cAMP counter	MC4R cAMP antag
COc1cc(NC(=O)Nc2cccc([N+](=O)[O-])c2)cc(OC)c1	9.2	0.3	8.0	5.4	/	/
CSCCC(NC(=O)c1ccc(Cl)cc1)C(=O)OCC(=O)Nc1cc(Cl)ccc1C#N (stereo not given)	25.6	2.7	31.9*	0.7	13.2*	28.8*
CCC1CN(C(=O)NCc2ccc(F)cc2)c2cc(C)ccc2O1 (stereo not given)	11.7	0.1	12.3	1.8	/	/
COCCNc1nc2c(c(=O)n(Cc3cccc(Cl)c3)c(=O)n2C)n1C	29.5	-1.6	29.2*	-0.6	1.3	0.3
O=C(O)c1ccc(/C=C2\COc3ccccc3C2=O)cc1	-1.5	-3.0	36.2*	4.8	5.1	6.0
O=C(Nc1cccc(S(=O)(=O)N2CCCC2)c1)[C@@H]1O[C@H](CO)[C@@H](O)[C@H]1O	/	-1.3	4.3	/	/	/
O=C(CN1CSCC1=O)N1CCN(S(=O)(=O)c2cc(C(F)(F)F)ccc2Cl)CC1	/	-2.3	2.4	-0.6	/	/
NS(=O)(=O)c1ccc(NC(=O)COC(=O)CSc2n[nH]c(-c3ccccc3)n2)cc1	11.7	-1.0	38.6*	-1.2	8.8	-3.1
CC(C)(C)c1ccc(C(=O)OC/C(O)=C(\C#N)c2nc3ccccc3s2)cc1	16.9	0.8	29.1*	1.7	1.9	6.3
CCCCCCCCCCCCCCCCn1cc[n+](CC(C)=O)c1	/	15.8*	28.7*	/	3.2	32.5*
O=C(NNC(=O)c1ccccc1O)c1ccc(S(=O)(=O)Nc2ccccc2)cc1	20.5	-5.2	6.8	0.4	/	/
Cc1cc(-c2ccccc2)nc(N/N=C/c2ccc(O)cc2)n1	/	-1.4	9.6	1.9	/	/
Cc1ccc(S(=O)(=O)N2[C@@H](c3ccc(Cl)cc3)C(C(=O)O)=CC[C@H]2c2cccc(Cl)c2)cc1	/	-1.8	6.8	2.0	/	/
CC1(C)CC2CC(C)(CN2C(=O)COC(=O)c2ccc(NC(=O)CC#N)cc2)C1 (stereo not given)	/	-1.7	-4.1	0.9	/	/
CS(=O)(=O)Nc1cccc(NC(=O)c2cccc3c(-c4cccc(C(N)=O)c4)coc23)c1	/	1.6	43.6*	/	7.6	22.2
COC(=O)C1CCN(C(=O)c2cc3c(=O)n4cccc(C)c4nc3n2Cc2ccccc2)CC1	12.9	0.1	30.1*	1.4	-2.7	-2.2
COc1ccccc1NS(=O)(=O)c1cccc(NC(=O)c2cc3ccccc3oc2=O)c1	11.4	6.7	28.8*	-0.2	-5.2	-11.4
c1ccc2nc3c(ccc4ccccc43)cc2c1	/	-0.9	-3.4	/	/	/
Cc1ccc(-c2csc3ncnc(SCC(N)=O)c23)cc1	6.4	-2.5	-1.5	-0.3	/	/
O=C1C=CC(=O)N1CCNc1ncc(C(F)(F)F)cc1Cl	3.9	-1.5	52.8*	28.9	-4.6	23.7
NC(=O)c1cccc2ccccc12	-3.2	-1.4	31.8*	0.1	2.0	-7.5
COc1ccc(-c2cc(C(=O)N(C)CC(=O)Nc3cccc(F)c3)c3ccccc3n2)cc1OC	/	-1.2	30.2*	/	0.6	1.3
